Shown are actives, neighbours in structure and some others; about 2.7% of the full set was active somewhere.
CFTR F508del cor – correctors of CFTR F508del function in bronchial epithelial cells. activity (quench increase), % at 7.58 µM. 350,000 compounds, 0.36% hits. CFBE cells, YFP halide quenching; stimulated with forskolin plus potentiator P3; % fluorescence drop versus neutral controls;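 active = mean added fluorescence quench of at least 8% versus neutral control, with both replicates also reaching 8%; inconclusive = only one of the mean or replicate conditions met; inactive = mean below 8% and not both replicates reaching 8%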;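 also: cells transiently co-express mutant CFTR-F508del with the halide-sensitive YFP; corrector assay measuring rescue of mutant channel to the surface after 24 h compound exposure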
HIV Env fusion – HIV envelope-mediated fusion inhibition; HeLa-JRFL Env/CEM21 cell fusion, luciferase; 360,000 compounds, 1.1% hits; AID 651610; inhibition, % at 12.3 µM;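 active = mean replicate inhibition score of at least 50 and every replicate individually at or above 50; inconclusive = only one of the two criteria met; inactive = mean below 50 and not all replicates reaching 50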;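 also: 0% = plate neutral controls and 100% = maraviroc near 300 nM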
S100A4 MyoIIA – S100A4-myosin IIA interaction inhibition | P26447 | S100A4/TAMRA-MyoIIA peptide fluorescence polarization | inhibition, % at 10.7 µM | 360,000 compounds, 0.14% hits | AID 652163;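 active = mean inhibition of at least 70% across replicates, with every replicate also reaching that level; inconclusive = mean inhibition reaches 70% but some replicates fall short; inactive = mean inhibition below 70%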
Target sequence (P26447 whole entry, looked up): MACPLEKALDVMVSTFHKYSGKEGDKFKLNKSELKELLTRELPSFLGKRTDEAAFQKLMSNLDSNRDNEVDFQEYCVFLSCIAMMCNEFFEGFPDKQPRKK
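Test system: S100A4 monomer protein; Medium: HEPES pH 7.2 with CaCl2, KCl, NaCl, DTT, Triton; Probe or stimulus: TAMRA-labelled myosin IIA heavy-chain peptide probe, 5 nM; Doses: one dose per compound; Times: polarization read 5 min after assay mix addition, stable 5–60 min; Benchmarks: neutral control DMSO, positive control TFP.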
E-selectin induc – induces E-selectin expression in human endothelial cells. 260,000 compounds, 0.37% hits. HUVEC E-selectin immunofluorescence imaging; normalized: neutral wells 0, TNF-alpha wells 100. P16581. activation, % at 7.58 µM. AID 686992;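 active = mean E-selectin-positive cell signal at least 10% of the positive control, reached in at least 60% of replicates, without over 20% cell loss; inconclusive = no rule given, readout overlaps actives, possibly toxicity-flagged; inactive = the rest, including those meeting only one limit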
Target sequence (P16581 whole entry, looked up): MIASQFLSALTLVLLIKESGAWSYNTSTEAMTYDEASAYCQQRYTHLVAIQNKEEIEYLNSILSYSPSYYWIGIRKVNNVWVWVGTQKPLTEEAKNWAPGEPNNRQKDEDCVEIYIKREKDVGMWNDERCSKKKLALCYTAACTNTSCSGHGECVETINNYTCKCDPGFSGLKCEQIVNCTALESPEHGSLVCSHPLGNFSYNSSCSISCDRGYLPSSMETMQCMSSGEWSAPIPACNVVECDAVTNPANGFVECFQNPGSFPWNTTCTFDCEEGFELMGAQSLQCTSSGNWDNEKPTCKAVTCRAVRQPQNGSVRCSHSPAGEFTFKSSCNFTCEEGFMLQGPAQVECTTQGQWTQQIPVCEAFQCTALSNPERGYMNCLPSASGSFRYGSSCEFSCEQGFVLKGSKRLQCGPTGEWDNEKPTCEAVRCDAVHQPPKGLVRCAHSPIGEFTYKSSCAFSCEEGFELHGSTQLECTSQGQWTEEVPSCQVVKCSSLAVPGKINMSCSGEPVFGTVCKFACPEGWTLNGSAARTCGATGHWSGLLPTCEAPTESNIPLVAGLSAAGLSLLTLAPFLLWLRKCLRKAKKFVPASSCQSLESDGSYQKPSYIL
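Test system – human umbilical vein endothelial cells (HUVEC), E-selectin induction · Input – 3,000 HUVEC seeded per well · Buffer or medium – EGM-2, gelatin · Compound dosing – single-point compound dose · Detection – immunofluorescence imaging · Measure – percent E-selectin-positive cells · Controls – TNF-alpha high, DMSO low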
FGF22 binding – binders of recombinant human FGF22 by thermal shift | AID 651658 | SYPRO orange fluorescence; percent of sucrose octasulfate shift, DMSO zero | Q9HCT0 | activity (Tm shift, normalised), % at 9.99 µM | 340,000 compounds, 1.5% hits;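 active = mean Tm shift, scaled 0 neutral to 100 positive control, at about 1.3% or above, every replicate too, limit read from the data; inconclusive = no clear call, values can overlap the other calls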
An asterisk follows results filed as active; i = inactive; ? = inconclusive; . = not tested or not shown; [ ] = another dose, or the depositor's remark.

SMILES	CFTR F508del cor	HIV Env fusion	S100A4 MyoIIA	E-selectin induc	FGF22 binding
C[C@H]1CCCCO[C@@H](CN(C)S(=O)(=O)c2cn(C)cn2)[C@@H](C)CN([C@@H](C)CO)C(=O)c2cc(NS(=O)(=O)c3ccc(Cl)cc3)ccc2O1	0.2	8.4[16.7 µM]	5.9	.	1.0
COc1cccc(S(=O)(=O)N(C)C[C@H]2Oc3cc(C4=CCCC4)ccc3S(=O)(=O)N([C@@H](C)CO)C[C@H]2C)c1	2.5	110.2*[16.7 µM]	-0.5	0.2	-0.2
CCOC(=O)c1c(NC(=O)COc2ccccc2F)sc2c1CC(C)(C)NC2(C)C	0.9	-1.3	-1.9	-1.8	18.5*
CCC(=O)NCCCNc1nc2c(C)cccc2cc1C#N	-2.5	-6.2	-11.2	.	42.9*
COC(=O)c1c(NC(=O)COc2ccc(Cl)cc2)sc2c1CC(C)(C)NC2(C)C	0.1	57.3*	-6.1	0.2	0.0
CC(C)CC(N)c1csc(NC(=O)NCCc2ccccc2)n1 (configuration not stated)	-0.4	4.3	-3.7	6.8	0.0
Cc1ccc(S(=O)(=O)N(C)C[C@@H]2Oc3ncc(C#CC4(O)CCCC4)cc3C(=O)N([C@H](C)CO)C[C@@H]2C)cc1	-3.7	3.0[16.7 µM]	3.6	-0.1	0.0
Cc1nnsc1C(=O)N1CCCC(Nc2ccc(F)c(F)c2)C1 (configuration not stated)	-2.2	-6.8	-6.4	0.1	56.7*
CC1CCC(NC(=O)CCn2ccc3cc(S(=O)(=O)N4CCCC4)ccc32)CC1 (configuration not stated)	-2.1	73.3*	-3.7	.	0.2
Cc1ccc(S(=O)(=O)N2C[C@H](O)COC[C@@H]3O[C@H](CC(=O)NCCN4CCCCC4)CC[C@H]32)cc1	1.4	.	4.1	-0.2	0.0
C[C@@H]1CCCCO[C@@H](CN(C)Cc2ccc3c(c2)OCO3)[C@@H](C)CN([C@H](C)CO)C(=O)c2cc(NC(=O)Nc3ccccc3)ccc2O1	0.8	-16.8[16.7 µM]	-3.2	-0.2	-0.2
Cc1c(CC(=O)NCCC(=O)O)c(=O)oc2cc3occ(-c4ccccc4)c3cc12	-0.8	6.0	-2.6	40.1*	-0.2
CC(=O)Oc1ccc(C2=Cc3ccc(OC(C)=O)cc3OC2C)cc1 (configuration not stated)	1.7	-104.7	4.1	118.3*	43.4*
C[C@@H](Oc1ccccc1)c1nnn(Cc2ccccc2)c1-c1c([C@@H](C)Oc2ccccc2)nnn1Cc1ccccc1	1.7	73.1*	12.0	.	-0.2
C[C@@H]1CN([C@H](C)CO)C(=O)c2cc(NC(=O)Cc3ccccc3)ccc2O[C@@H]1CN(C)C(=O)Nc1ccc2c(c1)OCO2	4.6	-10.6[16.7 µM]	-7.4	-4.1	-0.2
O=C(NNc1ccc([N+](=O)[O-])cc1)C12CC3CC(CC(C3)C1)C2	.	69.3*	.	.	.
Cc1ccc(S(=O)(=O)Nc2ccc3c(c2)C(=O)N([C@@H](C)CO)C[C@@H](C)[C@H](CN(C)C(=O)c2ccccc2)OCCCC[C@H](C)O3)cc1	-1.5	-42.7[16.7 µM]	5.5	.	.
CCN(CC)S(=O)(=O)c1cccc(C(=O)Nc2ccc(C#N)cc2)c1	.	57.1*	.	.	.
CC[C@@]12C(=O)N(c3cccc(C)c3)C(=O)N1[C@H](c1ccc(Br)cc1)[C@@H]1C(=O)N(C(C)(C)C)C(=O)[C@@H]12	4.2	54.1	-14.2	-0.1	-0.2
O=c1[nH]c(N/N=C\c2ccc3c(c2)OCO3)nc2ccccc12	-1.8	i	-2.8	.	0.3
NS(=O)(=O)c1ccc2nc(NC(=O)c3ccc4c(c3)OCCO4)sc2c1	8.9*	-26.5	-16.5	0.0	0.1
Cc1cccc(N(C)c2cc(-c3ccc(F)cc3)nc3ccnn23)c1	-0.4	62.8*	15.3	4.1	0.1
O=C(NCc1ccccc1F)C1CC(=O)N(Cc2ccco2)C1 (configuration not stated)	-2.6	-16.9	-0.5	0.0	43.7*
O=C(NCc1ccccc1)C1C(=O)Nc2ccccc2C(=O)N1C1CCCC1 (configuration not stated)	-0.6	39.3	1.6	-0.1	0.0
Cc1cccc(/C=C/C(=O)c2ccc([N+](=O)[O-])o2)c1	-4.6	-82.0	8.9	0.2	0.2
SMILES	CFTR F508del cor	HIV Env fusion	S100A4 MyoIIA	E-selectin induc	FGF22 binding
CCCCNC(=O)C[C@H]1C[C@@]2(C(=O)OC)C(=C[C@H](C(C)(C)C)O[C@@H]2C)N(CCC2=CCCCC2)C1=O	-0.4	72.4*	0.9	-0.1	-0.6
O=S(=O)(c1ccc(F)cc1)c1nc(-c2ccco2)oc1Nc1ccccc1	0.9	65.5*	-2.0	0.1	0.1
Cc1ccc(NC(=O)COc2ccc(Br)cc2CO)cc1S(=O)(=O)N1CCOCC1	8.6*	-1.5	-1.4	.	0.5
Nc1cnccc1C(=O)O	3.4	2.0	79.7*	.	0.5
O=C(NCc1ccc(F)cc1)[C@@H]1[C@@H](CO)[C@@H]2Cn3c(cccc3=O)[C@H]1N2C(=O)C1CC1	-1.2	.	0.5	0.8	.
Cc1ccc(NC(=O)Cn2cnc3ccccc32)cc1C	.	4.2	4.7	.	43.2*
C[C@@H]1CN([C@H](C)CO)C(=O)c2cccc(NS(C)(=O)=O)c2O[C@@H]1CN(C)S(C)(=O)=O	-4.2	-2.7[16.7 µM]	2.7	0.9	-0.1
CN1CC(c2ccc(Cl)c(Cl)c2)[C@@]2(COc3ccccc3C2=O)[C@@]12C(=O)Nc1ccccc12 (some centres not stated)	.	103.1*	.	.	.
COc1ccc(NC(=O)Nc2ccc3c(c2)C(=O)N(C)C[C@@H](OC)[C@@H](C)CN[C@@H](C)CO3)cc1	-0.8	4.1[16.7 µM]	.	0.1	.
CCC(=O)N(C)C[C@@H]1Oc2cc(-c3ccccc3)ccc2S(=O)(=O)N([C@H](C)CO)C[C@H]1C	-0.4	7.1[16.7 µM]	7.7	-0.2	0.1
O=C(C[C@H]1C[C@H]2c3cc(NC(=O)NC4CCCC4)ccc3O[C@H]2[C@@H](CO)O1)NC1CCCCC1	-2.9	83.7*[16.7 µM]	-4.2	0.0	-0.2
C[C@H]1CCCCO[C@H](CN(C)C(=O)CCC(F)(F)F)[C@@H](C)CN([C@@H](C)CO)C(=O)c2cc(NS(=O)(=O)c3cn(C)cn3)ccc2O1	2.1	-13.2[16.7 µM]	-14.2	-0.2	-0.4
CC(Oc1ccc(Br)cc1)C(=O)NC1CCN(Cc2ccccc2)CC1 (configuration not stated)	-6.6	-19.1	2.5	.	.
COc1ccc(NC(=O)Nc2ccc3c(c2)C(=O)N([C@@H](C)CO)C[C@H](C)[C@@H](CN(C)C(=O)Nc2ccccc2)OCCCC[C@H](C)O3)cc1	3.3	-6.7[16.7 µM]	-6.8	.	-0.3
COc1ccc(S(=O)(=O)N2CC[C@@H]3[C@@H](CO)Nc4ccc(C5=CCCCC5)cc4[C@@H]32)cc1	9.0*	.	-3.1	2.5	.
CCCNC(=O)Nc1ccc2c(c1)C(=O)N(C)C[C@@H](OC)[C@@H](C)CN(C(=O)c1ccccc1F)[C@H](C)CO2	-0.5	-2.1[16.7 µM]	.	0.3	.
C[C@H](CO)N1C[C@H](C)[C@H](CN(C)S(C)(=O)=O)Oc2ccc(NS(=O)(=O)c3cccs3)cc2C1=O	-0.4	.	5.5	0.7	0.0
CCCNC(=O)N(C)C[C@H]1Oc2ncc(C#CC3CC3)cc2C(=O)N([C@@H](C)CO)C[C@H]1C	-1.2	-7.8[16.7 µM]	-6.8	-0.2	0.1
Nc1c(C(=O)NCc2cccs2)nnn1CC(=O)Nc1cccc(Cl)c1	2.2	8.1	-0.8	.	43.1*
Cc1ccc(-c2ccc3c(c2)O[C@@H](CN(C)C(=O)C2CCCCC2)[C@H](C)CN([C@H](C)CO)S3(=O)=O)cc1	3.6	59.7*[16.7 µM]	.	0.0	.
CN1C(=O)c2cc(NC(=O)C3CCOCC3)ccc2OC[C@@H]2O[C@H](CC(=O)O)CC[C@@H]21	-1.9	12.5[16.7 µM]	.	0.0	.

Source: PubChem (Broad Institute)
